# Calls of active or inactive are those of the source. Unless noted, the calls are words filed in the database; no cut-off is given here.
# Tested on: MCF-10A
# Experiment: Inhibition of MPC in human MCF-10A cells assessed as increase in cellular lactate production at 10 uM incubated for 24 to 30 hrs
# Format: cell-based
# Settings: time 24-30 hrs
# Procedure, shortened: (§1)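 MCF10A cells were seeded in triplicate and treated the next day with analogue or an equal volume of DMSO for 24-30 h. Lactate in the culture medium was measured on a BioProfile Basic Analyzer. It was normalized to cell number and run time to give a rate (nmol lactate per million cells per hour), relative to DMSO. Statistics were one-way ANOVA with Dunnett's post-test against DMSO.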
row,SMILES,inhibition
1,Cc1ccc(/C=C(\C#N)C(=O)O)cc1F,inactive
2,N#C/C(=C\c1cn(Cc2cc(C(F)(F)F)cc(C(F)(F)F)c2)c2cccc(OCc3ccccc3)c12)C(=O)O,inactive
3,N#C/C(=C\c1cn(Cc2cc(C(F)(F)F)cc(C(F)(F)F)c2)c2nccc(Br)c12)C(=O)O,Active
4,CC(C)(C)OC(=O)/C(C#N)=C/c1cn(Cc2cc(C(F)(F)F)cc(C(F)(F)F)c2)c2ccccc12,inactive
5,COc1ccc(-n2cc(/C=C(\C#N)C(=O)O)c3ccccc32)cc1,Active
6,N#C/C(=C\c1cn(Cc2ccc(F)cc2)c2ccccc12)C(=O)O,Active
7,CCOC(=O)/C(C#N)=C/c1cn(-c2ccccc2OC)c2ccccc12,Active
8,N#C/C(=C\c1ccccc1)C(=O)O,inactive
9,N#C/C(=C\c1cn(Cc2ccccc2)c2ccccc12)C(=O)O,Active
10,N#C/C(=C\c1cn(Cc2cc(C(F)(F)F)cc(C(F)(F)F)c2)c2c(Cl)cccc12)C(=O)O,inactive
11,CCOC(=O)/C(C#N)=C/c1cn(C(=O)Cc2cc(C(F)(F)F)cc(C(F)(F)F)c2)c2ccccc12,inactive
12,N#C/C(=C\c1cn(Cc2cc(C(F)(F)F)cc(C(F)(F)F)c2)c2cccnc12)C(=O)O,Active
13,COC(=O)/C(C#N)=C/c1cn(Cc2cc(C(F)(F)F)cc(C(F)(F)F)c2)c2ccccc12,inactive
14,COc1ccccc1-n1cc(/C=C(\C#N)C(=O)O)c2ccccc21,Active
15,N#CC(Cc1cn(-c2ccccc2)c2ccccc12)C(=O)O (stereo unspecified),inactive
16,CCOC(=O)/C(C#N)=C/c1cn(Cc2ccccc2)c2ccccc12,Active
17,CCOP(=O)(OCC)/C(C#N)=C/c1cn(Cc2cc(C(F)(F)F)cc(C(F)(F)F)c2)c2ccccc12,Active
18,CCOP(=O)(OCC)/C(C#N)=C/c1cn(Cc2cc(C(F)(F)F)cc(C(F)(F)F)c2)c2ncccc12,Active
19,N#C/C(=C\c1cn(Cc2cc(F)cc(F)c2)c2ccccc12)C(=O)O,Active
20,N#C/C(=C\c1cn(Cc2ccc(F)c(F)c2)c2ccccc12)C(=O)O,Active
21,N#C/C(=C\c1cn(Cc2cc(C(F)(F)F)cc(C(F)(F)F)c2)c2ccccc12)C(N)=O,Active
22,N#C/C(=C\c1ccc(C(F)(F)F)cc1)C(=O)O,inactive

row,SMILES,inhibition
1,N#C/C(=C\c1cn(Cc2cc(C(F)(F)F)cc(C(F)(F)F)c2)c2c(OCc3ccccc3)cccc12)C(=O)O,Active
2,N#C/C(=C\c1cn(Cc2cc(C(F)(F)F)cc(C(F)(F)F)c2)c2cnccc12)C(=O)O,Active
3,CCOC(=O)/C(C#N)=C/c1cn(-c2ccccc2)c2ccccc12,inactive
4,N#C/C(=C\c1ccc(O)cc1)C(=O)O,inactive
5,CCOC(=O)/C(C#N)=C/c1cn(Cc2cc(C(F)(F)F)cc(C(F)(F)F)c2)c2ccccc12,Active
6,N#C/C(=C\c1cn(Cc2cc(C(F)(F)F)cc(C(F)(F)F)c2)c2cc(OCc3ccccc3)ccc12)C(=O)O,inactive
7,N#C/C(=C\c1cn(Cc2cc(C(F)(F)F)cc(C(F)(F)F)c2)c2c(F)cccc12)C(=O)O,Active
8,N#C/C(=C\c1cn(Cc2cc(F)cc(F)c2)c2cc(F)ccc12)C(=O)O,Active
9,N#C/C(=C\c1ccc(F)c(C(F)(F)F)c1)C(=O)O,inactive
10,N#C/C(=C\c1cn(Cc2cc(C(F)(F)F)cc(C(F)(F)F)c2)c2cc(Cl)ccc12)C(=O)O,inactive
11,CCOC(=O)/C(C#N)=C/c1cn(-c2ccc(OC)cc2)c2ccccc12,Active
12,N#C/C(=C\c1cn(Cc2cc(C(F)(F)F)cc(C(F)(F)F)c2)c2ccccc12)C(=O)N1CCOCC1,Active
13,CCOC(=O)/C(C#N)=C/c1cn(Cc2ccc(F)c(F)c2)c2ccccc12,Active
14,CCOC(=O)/C(C#N)=C/c1cn(Cc2ccc(F)cc2)c2ccccc12,Active
15,N#C/C(=C\c1cn(Cc2cc(C(F)(F)F)cc(C(F)(F)F)c2)c2ccccc12)C(=O)O,Active
16,N#C/C(=C\c1c[nH]c2ccccc12)C(=O)O,inactive
17,N#C/C(=C\c1cn(Cc2cc(C(F)(F)F)cc(C(F)(F)F)c2)c2cccc(Br)c12)C(=O)O,Active
18,N#C/C(=C\c1cc(C(F)(F)F)cc(C(F)(F)F)c1)C(=O)O,inactive
19,N#C/C(=C\c1cn(Cc2ccc(F)c(F)c2)c2cc(F)ccc12)C(=O)O,Active
20,N#C/C(=C\c1cn(Cc2cc(C(F)(F)F)cc(C(F)(F)F)c2)c2nccc(Cl)c12)C(=O)O,Active
21,N#C/C(=C\c1cn(Cc2cc(C(F)(F)F)cc(C(F)(F)F)c2)c2ccc(Cl)cc12)C(=O)O,inactive
22,N#CC(C#N)=Cc1cn(-c2ccccc2)c2ccccc12,inactive

row,SMILES,inhibition
1,CCOC(=O)/C(C#N)=C/c1cn(Cc2cc(C(F)(F)F)cc(C(F)(F)F)c2)c2cccc(Br)c12,Active
2,COc1cccc2c1c(/C=C(\C#N)C(=O)O)cn2Cc1cc(C(F)(F)F)cc(C(F)(F)F)c1,Active
3,N#C/C(=C\c1cn(Cc2cc(C(F)(F)F)cc(C(F)(F)F)c2)c2ccccc12)P(=O)(O)O,inactive
4,N#C/C(=C\c1cn(Cc2cc(C(F)(F)F)cc(C(F)(F)F)c2)c2cccc(C(=O)O)c12)C(=O)O,inactive
5,N#C/C(=C\c1cccc(C(F)(F)F)c1Cl)C(=O)O,inactive
6,N#C/C(=C\c1cn(-c2ccccc2)c2ccccc12)C(=O)O,Active
7,N#C/C(=C\c1cn(Cc2cc(C(F)(F)F)cc(C(F)(F)F)c2)c2cccc(Cl)c12)C(=O)O,Active
8,N#C/C(=C\c1ccc(F)c(F)c1)C(=O)O,inactive
9,N#C/C(=C\c1ccccc1F)C(=O)O,inactive
10,N#C/C(=C\c1cn(Cc2cc(C(F)(F)F)cc(C(F)(F)F)c2)c2ncccc12)C(=O)O,Active
11,CCOC(=O)/C(C#N)=C/c1cn(Cc2cc(F)cc(F)c2)c2ccccc12,Active
12,N#C/C(=C\c1cn(Cc2cc(F)cc(F)c2)c2ccc(F)cc12)C(=O)O,Active
13,CCOC(=O)/C(C#N)=C/c1c[nH]c2ccccc12,inactive
14,CCOC(=O)/C(C#N)=C/c1cn(Cc2cc(C(F)(F)F)cc(C(F)(F)F)c2)c2ncccc12,Active
15,CCOC(=O)C(=Cc1cn(-c2ccccc2)c2ccccc12)C(=O)O (mixture of isomers),inactive
16,N#C/C(=C\c1ccc(F)cc1F)C(=O)O,inactive
17,N#C/C(=C\c1cn(Cc2ccc(F)c(F)c2)c2ccc(F)cc12)C(=O)O,Active
18,N#C/C(=C\c1cn(Cc2cc(C(F)(F)F)cc(C(F)(F)F)c2)c2cccc(C#N)c12)C(=O)O,Active
19,CCOC(=O)/C(C#N)=C/c1cn(Cc2cc(C(F)(F)F)cc(C(F)(F)F)c2)c2cccc(F)c12,Active
20,N#C/C(=C\c1ccc(F)cc1)C(=O)O,inactive
21,N#C/C(=C\c1cn(Cc2cc(C(F)(F)F)cc(C(F)(F)F)c2)c2cccc(F)c12)C(=O)O,Active

# Tested on: MCF-10A
# Experiment: Inhibition of MPC in human MCF-10A cells assessed as increase in cellular lactate production incubated for 24 to 30 hrs
# Format: cell-based
# Settings: time 24-30 hrs
# Procedure, shortened: as §1
row,SMILES,inhibition
1,N#C/C(=C\c1cn(-c2ccccc2)c2ccccc12)C(=O)O,Dose-dependent effect

# Tested on: MCF-10A
# Experiment: Toxicity in human MCF-10A cells assessed as reduction in cell viability incubated for 24 to 30 hrs
# Format: cell-based
# Settings: time 24-30 hrs
row,SMILES,Activity
1,N#C/C(=C\c1cn(Cc2cc(C(F)(F)F)cc(C(F)(F)F)c2)c2ccccc12)C(N)=O,Toxic
2,N#C/C(=C\c1cn(Cc2cc(C(F)(F)F)cc(C(F)(F)F)c2)c2ccccc12)C(=O)N1CCOCC1,Toxic

# Tested on: not listed separately
# Experiment: (§2) Inhibition of MPC in human MCF-10A cells assessed as reduction in oxygen consumption rate using pyruvate and malate and ADP
# Format: cell-based
# Settings: not given
# Procedure, shortened: (§3)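 A Seahorse XF Analyzer measured the respiration of permeabilized MCF10A cells, with 5 mM pyruvate and 0.5 mM malate as substrates plus ADP (state 3). Cells received half-log doses from 3 nM to 10 µM. OCR (fmol O2 per cell per min) was measured in duplicate and normalized to cell number. IC50 was fitted from the dose-response.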
row,SMILES,IC50
1,N#C/C(=C\c1cn(Cc2cc(C(F)(F)F)cc(C(F)(F)F)c2)c2ccccc12)C(=O)O,0.0166 µM
2,N#C/C(=C\c1cn(Cc2cc(C(F)(F)F)cc(C(F)(F)F)c2)c2ncccc12)C(=O)O,0.0428 µM

# Tested on: MCF-10A
# Experiment: as §2
# Format: cell-based
# Settings: not given
# Procedure, shortened: as §3
row,SMILES,inhibition
1,N#C/C(=C\c1cn(Cc2cc(C(F)(F)F)cc(C(F)(F)F)c2)c2ncccc12)C(=O)O,Active

# Tested on: Mus musculus
# Experiment: Stimulation of hair growth in C57BL/6J mouse shaved at postnatal day 50 during telogen-phase of hair cycle at 20 uM dosed topically to shaved back skin every other day for 2 weeks
# Format: functional, organism-based
# Settings: not given
# Procedure, shortened: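 Wild-type C57BL/6J mice were shaved at postnatal day 50. They were treated topically every other day with about 300 µl of compound at 20 µM, suspended in Transderma Plo Ultramax gel, for up to 3 weeks; vehicle served as control. Pigmentation and hair growth (anagen entry) were photographed weekly. Mice were housed under defined pathogen-free conditions.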
row,SMILES,Activity
1,N#C/C(=C\c1cn(-c2ccccc2)c2cccc(Cl)c12)C(=O)O,Active
2,N#C/C(=C\c1cn(Cc2cc(C(F)(F)F)cc(C(F)(F)F)c2)c2ccccc12)C(=O)O,Active
3,N#C/C(=C\c1cn(Cc2cc(C(F)(F)F)cc(C(F)(F)F)c2)c2cccc(Br)c12)C(=O)O,Active
4,N#C/C(=C\c1cn(Cc2cc(C(F)(F)F)cc(C(F)(F)F)c2)c2cccc(Cl)c12)C(=O)O,Active
5,N#C/C(=C\c1cn(Cc2cc(C(F)(F)F)cc(C(F)(F)F)c2)c2cccc(F)c12)C(=O)O,Active

# From ChEMBL document CHEMBL4706682, “Development of Novel Mitochondrial Pyruvate Carrier Inhibitors to Treat Hair Loss” (J Med Chem, 2021)
